≈ marks a conversion by molar mass, not a printed value.
Legend:
[1] = Stability in human plasma assessed as parent compound remaining at 100 uM after 60 mins LC/MS/MS analysis relative to control; type: ADME, cell-free; details: read-out: Stability
In short: (§1)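 Thawed human plasma was cleared at 4000 rpm and spiked from a 100 μM dosing solution to a final 2 μM, in duplicate, at 37 °C. Propantheline served as positive control. Sampling at 0, 10, 30, 60 and 120 min into ACN/MeOH stop solution with tolbutamide and labetalol internal standards. After centrifugation, supernatant was diluted with water and run by LC/MS/MS. % remaining was taken from the analyte/IS peak-area ratio, with no standard curve.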

[2] = target: T1, Lanosterol 14-alpha demethylase (Candida albicans (strain SC5314 / ATCC MYA-2876) (Yeast), UniProt P10613); experiment: Inhibition of CYP51 in Candida albicans ATCC SC5314 assessed as lanosterol level at 8 ug/ml incubated for 16 hrs by GC/MS analysis (reference value: 0%); set-up: scale not given: the % may be the effect or the level left; details: candida albicans sc5314, 16 h
[3] = target: T1, Lanosterol 14-alpha demethylase; experiment: Inhibition of CYP51 in Candida albicans ATCC SC5314 assessed as ergosterol level at 2 ug/ml incubated for 16 hrs by GC/MS analysis (reference value: 100%); set-up: scale not given: the % may be the effect or the level left; details: candida albicans sc5314, 16 h
Candida tropicalis = experiment: Antifungal activity against Candida tropicalis CGMCC 2.3739 assessed as inhibition of visible microbial growth by NCCLS protocol based method; type: functional
In short: (§2)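 Compounds dissolved in DMSO and serially diluted into growth medium. MIC was read as the lowest concentration that inhibited visible fungal growth.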

[4] = target: T1, Lanosterol 14-alpha demethylase; experiment: Inhibition of CYP51 in Candida albicans ATCC SC5314 assessed as obtusifoliol level at 0.5 ug/ml incubated for 16 hrs by GC/MS analysis (reference value: 0%); set-up: scale not given: the % may be the effect or the level left; details: candida albicans sc5314, 16 h
[5] = target: T1, Lanosterol 14-alpha demethylase; experiment: Inhibition of CYP51 in Candida albicans ATCC SC5314 assessed as eburicol level at 0.13 ug/ml incubated for 16 hrs by GC/MS analysis (reference value: 0%); set-up: scale not given: the % may be the effect or the level left; details: candida albicans sc5314, 16 h
Candida albicans [6] = experiment: Antifungal activity against fluconazole-resistant Candida albicans Strain 17# assessed as inhibition of visible microbial growth by NCCLS protocol based method; type: functional
In short: (§3)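 Broth dilution MIC against clinical fluconazole-resistant C. albicans isolates from AIDS patients. Compounds dissolved in DMSO and serially diluted into growth medium. MIC was taken as the lowest concentration that inhibits visible fungal growth. Fluconazole and itraconazole served as positive controls.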

[7] = Cytotoxicity in human A549 cells assessed as reduction in cell viability at 0.40 uM/L incubated for 24 hrs by MTT assay relative to control; type: cell-based; details: read-out: INH
In short: (§4)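 A549 cells were seeded at 3000 cells/well and preincubated for 16 h at 37 °C, 5% CO2. Medium was then replaced with fresh medium holding compound (DMSO stock diluted to final 0.08, 0.4, 2.0, 10 or 50 μM/L). Exposure lasted 24 h at 37 °C, 5% CO2, followed by MTT for 4 h and absorbance at 490 nm. Results are given as % inhibition.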

[8] = Cytotoxicity in human A549 cells assessed as reduction in cell viability at 50 uM/L incubated for 24 hrs by MTT assay relative to control; type: cell-based; details: read-out: INH; in short: as §4
Aspergillus fumigatus = experiment: Antifungal activity against Aspergillus fumigatus CGMCC 3.7795 assessed as inhibition of visible microbial growth by NCCLS protocol based method; type: functional; in short: as §2
Candida albicans [9] = experiment: Antifungal activity against Candida albicans ATCC SC5314 assessed as inhibition of visible microbial growth by NCCLS protocol based method; type: functional; in short: as §2
[10] = target: T1, Lanosterol 14-alpha demethylase; experiment: Inhibition of CYP51 in Candida albicans ATCC SC5314 assessed as obtusifoliol level at 0.13 ug/ml incubated for 16 hrs by GC/MS analysis (reference value: 0%); set-up: scale not given: the % may be the effect or the level left; details: candida albicans sc5314, 16 h
[11] = target: T1, Lanosterol 14-alpha demethylase; experiment: Inhibition of CYP51 in Candida albicans ATCC SC5314 assessed as eburicol level at 0.5 ug/ml incubated for 16 hrs by GC/MS analysis (reference value: 0%); set-up: scale not given: the % may be the effect or the level left; details: candida albicans sc5314, 16 h
[12] = target: T1, Lanosterol 14-alpha demethylase; experiment: Inhibition of CYP51 in Candida albicans ATCC SC5314 assessed as lanosterol level at 2 ug/ml incubated for 16 hrs by GC/MS analysis (reference value: 0%); set-up: scale not given: the % may be the effect or the level left; details: candida albicans sc5314, 16 h
Candida albicans [13] = experiment: Antifungal activity against fluconazole-resistant Candida albicans Strain CaR assessed as inhibition of visible microbial growth by NCCLS protocol based method; type: functional; in short: as §3
[14] = Cytotoxicity in human A549 cells assessed as reduction in cell viability at 0.08 uM/L incubated for 24 hrs by MTT assay relative to control; type: cell-based; details: read-out: INH; in short: as §4
[15] = target: T1, Lanosterol 14-alpha demethylase; experiment: Inhibition of CYP51 in Candida albicans ATCC SC5314 assessed as ergosterol level at 8 ug/ml incubated for 16 hrs by GC/MS analysis (reference value: 100%); set-up: scale not given: the % may be the effect or the level left; details: candida albicans sc5314, 16 h
[16] = Cytotoxicity in human A549 cells assessed as reduction in cell viability at 10 uM/L incubated for 24 hrs by MTT assay relative to control; type: cell-based; details: read-out: INH; in short: as §4
[17] = target: T1, Lanosterol 14-alpha demethylase; experiment: Inhibition of CYP51 in Candida albicans ATCC SC5314 assessed as lanosterol level at 0.5 ug/ml incubated for 16 hrs by GC/MS analysis (reference value: 0%); set-up: scale not given: the % may be the effect or the level left; details: candida albicans sc5314, 16 h
[18] = target: T1, Lanosterol 14-alpha demethylase; experiment: Inhibition of CYP51 in Candida albicans ATCC SC5314 assessed as lanosterol level at 0.13 ug/ml incubated for 16 hrs by GC/MS analysis (reference value: 0%); set-up: scale not given: the % may be the effect or the level left; details: candida albicans sc5314, 16 h
[19] = Cytotoxicity in human A549 cells assessed as reduction in cell viability at 2 uM/L incubated for 24 hrs by MTT assay relative to control; type: cell-based; details: read-out: INH; in short: as §4
[20] = target: T1, Lanosterol 14-alpha demethylase; experiment: Inhibition of CYP51 in Candida albicans ATCC SC5314 assessed as eburicol level at 2 ug/ml incubated for 16 hrs by GC/MS analysis (reference value: 0%); set-up: scale not given: the % may be the effect or the level left; details: candida albicans sc5314, 16 h
[21] = target: T1, Lanosterol 14-alpha demethylase; experiment: Inhibition of CYP51 in Candida albicans ATCC SC5314 assessed as obtusifoliol level at 8 ug/ml incubated for 16 hrs by GC/MS analysis (reference value: 0%); set-up: scale not given: the % may be the effect or the level left; details: candida albicans sc5314, 16 h
[22] = Stability in human plasma assessed as parent compound remaining at 100 uM after 120 mins LC/MS/MS analysis relative to control; type: ADME, cell-free; details: read-out: Stability; in short: as §1
[23] = target: T1, Lanosterol 14-alpha demethylase; experiment: Inhibition of CYP51 in Candida albicans ATCC SC5314 assessed as ergosterol level at 0.13 ug/ml incubated for 16 hrs by GC/MS analysis (reference value: 100%); set-up: scale not given: the % may be the effect or the level left; details: candida albicans sc5314, 16 h
Candida albicans [24] = experiment: Antifungal activity against Candida albicans CPCC 400523 assessed as inhibition of visible microbial growth by NCCLS protocol based method; type: functional
Cryptococcus neoformans = experiment: Antifungal activity against Cryptococcus neoformans CGMCC 2.3161 assessed as inhibition of visible microbial growth by NCCLS protocol based method; type: functional; in short: as §2
[25] = target: T1, Lanosterol 14-alpha demethylase; experiment: Inhibition of CYP51 in Candida albicans ATCC SC5314 assessed as eburicol level at 8 ug/ml incubated for 16 hrs by GC/MS analysis (reference value: 0%); set-up: scale not given: the % may be the effect or the level left; details: candida albicans sc5314, 16 h
[26] = target: T1, Lanosterol 14-alpha demethylase; experiment: Inhibition of CYP51 in Candida albicans ATCC SC5314 assessed as ergosterol level at 0.5 ug/ml incubated for 16 hrs by GC/MS analysis (reference value: 100%); set-up: scale not given: the % may be the effect or the level left; details: candida albicans sc5314, 16 h
[27] = target: T1, Lanosterol 14-alpha demethylase; experiment: Inhibition of CYP51 in Candida albicans ATCC SC5314 assessed as obtusifoliol level at 2 ug/ml incubated for 16 hrs by GC/MS analysis (reference value: 0%); set-up: scale not given: the % may be the effect or the level left; details: candida albicans sc5314, 16 h
[28] = target: T1, Lanosterol 14-alpha demethylase; experiment: Inhibition of CYP51 in Candida albicans ATCC SC5314 assessed as change in sterol components incubated for 16 hrs by GC/MS analysis; details: candida albicans sc5314, 16 h
Candida albicans [29] = experiment: Antifungal activity against Candida albicans SC5314; type: functional

T1 sequence (P10613 whole entry): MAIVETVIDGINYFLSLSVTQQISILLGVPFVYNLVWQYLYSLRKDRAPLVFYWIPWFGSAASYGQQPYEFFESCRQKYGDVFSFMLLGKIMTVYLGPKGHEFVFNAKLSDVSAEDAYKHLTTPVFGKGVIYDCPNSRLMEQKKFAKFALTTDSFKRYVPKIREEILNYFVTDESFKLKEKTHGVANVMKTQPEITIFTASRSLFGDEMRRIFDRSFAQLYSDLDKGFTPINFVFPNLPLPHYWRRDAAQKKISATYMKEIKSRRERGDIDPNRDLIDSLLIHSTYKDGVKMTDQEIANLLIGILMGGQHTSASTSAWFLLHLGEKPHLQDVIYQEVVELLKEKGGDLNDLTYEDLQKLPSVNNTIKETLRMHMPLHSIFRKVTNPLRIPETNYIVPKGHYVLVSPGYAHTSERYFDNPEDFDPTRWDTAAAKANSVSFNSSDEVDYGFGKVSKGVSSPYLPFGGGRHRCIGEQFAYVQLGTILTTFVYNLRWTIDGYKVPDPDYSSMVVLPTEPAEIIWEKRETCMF

SMILES	remaining at 1 h, 100 µM [1]	Activity [2]	Activity [3]	MIC (Candida tropicalis)	Activity [4]	Activity [5]	MIC (Candida albicans [6])	cytotoxicity at 24 h, 0.4 µM [7]	cytotoxicity at 24 h, 50 µM [8]	MIC (Aspergillus fumigatus)	MIC (Candida albicans [9])	Activity [10]	Activity [11]	Activity [12]	MIC (Candida albicans [13])	cytotoxicity at 24 h, 0.08 µM [14]	Activity [15]	cytotoxicity at 24 h, 10 µM [16]	MIC (Candida albicans [24])	MIC (Cryptococcus neoformans)	other results
CC[C@H](C)[C@@H](Cn1ccnc1)NC(=O)c1ccc(-c2ccccc2F)cc1F	114%	23.8%	6.5%	< 0.03 µg/mL	12.2%	0%	2 µg/mL	6.6%	13.9%	2 µg/mL	< 0.03 µg/mL	0%	30.8%	20%	8 µg/mL	5.4%	0%	8.3%	0.06 µg/mL	1 µg/mL	Activity [17]: 21%; Activity [18]: 2%; cytotoxicity at 24 h, 2 µM [19]: 7.3%; Activity [20]: 49.7%; Activity [21]: 31.3%; remaining at 2 h, 100 µM [22]: 92.6%; Activity [23]: 98%; Activity [25]: 44.9%; Activity [26]: 36%; Activity [27]: 23.8%
OC(Cn1cncn1)(Cn1cncn1)c1ccc(F)cc1F [FLUCONAZOLE]	–	22.9%	17.2%	1 µg/mL	0%	0%	> 64 µg/mL	–	–	> 64 µg/mL	0.5 µg/mL	0%	0%	28%	> 64 µg/mL	–	0%	–	1 µg/mL	4 µg/mL	Activity [28]: Dose-dependent effect; Activity [17]: 9.9%; Activity [18]: 2.3%; Activity [20]: 37.1%; Activity [21]: 37.2%; Activity [23]: 97.7%; Activity [25]: 39.9%; Activity [26]: 90.1%; Activity [27]: 17.7%
CC[C@H](C)[C@@H](Cn1ccnc1)NC(=O)c1ccc(-c2ccccc2)cc1F	113%	–	–	< 0.03 µg/mL	–	–	2 µg/mL	1%	14%	2 µg/mL	< 0.03 µg/mL	–	–	–	4 µg/mL	1.2%	–	3.1%	< 0.03 µg/mL	1 µg/mL	cytotoxicity at 24 h, 2 µM [19]: 1.2%; remaining at 2 h, 100 µM [22]: 86.3%
CC(C)OC(=O)C(Cn1ccnc1)NC(=O)c1ccc(-c2ccccc2)cc1 (centres undefined)	–	–	–	< 0.06 µg/mL	–	–	–	–	–	> 64 µg/mL	< 0.03 µg/mL	–	–	–	–	–	–	–	0.25 µg/mL	2 µg/mL	MIC (Candida albicans [29]): 0.03 µg/mL (≈ 0.0795 µM)
